# RAD54 branch: inhibitors of human RAD54 branch migration; AID 602329; 360,000 compounds, 0.14% hits; inhibition, % at 10.4 µM; RAD54 Holliday junction branch migration, FAM/BHQ fluorescence;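 active = mean normalized replicate activity at least 40 and at least half of replicates scoring 40 or more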;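 note: 0% = median of neutral control wells and 100% = median of positive control wells; inhibitors cause a drop in the FAM fluorescence signal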
# PglD DTNB: blocks C. jejuni PglD acetyltransferase activity; purified PglD enzyme, DTNB colorimetric CoA detection; inhibition, % at 12.5 µM; 360,000 compounds, 0.098% hits; AID 602405; in the data active = inhibition above about 16%, passing the limit was not always enough
# Ecoli rRNA inh: selective bacterial rRNA inhibition in E. coli. AID 720706. E. coli WT GFP vs humanized-ribosome RFP mutants, fluorescence, 24 h; hits give low values; DMSO median 0, no signal -100. 350,000 compounds, 1.6% hits. GFP signal change (wild-type ribosome), % (test concentration not listed);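 active = significant combined selectivity score with lowered wild-type GFP, culture density cut under 30%, mutant RFP and density less affected; inactive = any of these conditions unmet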
# Cneo AK release: causes C. neoformans cell lysis | adenylate kinase release luminescence, 4 h; normalised: neutral wells 0, clomiphene wells 100 | lysis activity, % at 15 µM | 360,000 compounds, 0.2% hits | AID 651654;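 active = mean lysis activity across replicates of at least 80%, whatever share of replicates individually reach that level; inactive = mean lysis activity below 80%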
#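 Assay system: log-phase C. neoformans yeast / Quantity: yeast cell density of 5 × 10^6 cells/mL / Medium: fresh YPD growth medium / Compound: single dose / Timing: static 4 h at 37 °C with compound, 1 h detection / Measured by: adenylate kinase release luminescence / Read-out: lysis from increased AK signal / Benchmarks: Clomiphene as positive lysis control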
# RAD52 inh: inhibitors of human RAD52 DNA annealing; P43351; recombinant RAD52 DNA annealing, FRET fluorescence; inhibition, % at 18.7 µM; 360,000 compounds, 0.46% hits; AID 651710;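 active = every replicate showing at least 50% inhibition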
# Target sequence (P43351 whole entry, looked up): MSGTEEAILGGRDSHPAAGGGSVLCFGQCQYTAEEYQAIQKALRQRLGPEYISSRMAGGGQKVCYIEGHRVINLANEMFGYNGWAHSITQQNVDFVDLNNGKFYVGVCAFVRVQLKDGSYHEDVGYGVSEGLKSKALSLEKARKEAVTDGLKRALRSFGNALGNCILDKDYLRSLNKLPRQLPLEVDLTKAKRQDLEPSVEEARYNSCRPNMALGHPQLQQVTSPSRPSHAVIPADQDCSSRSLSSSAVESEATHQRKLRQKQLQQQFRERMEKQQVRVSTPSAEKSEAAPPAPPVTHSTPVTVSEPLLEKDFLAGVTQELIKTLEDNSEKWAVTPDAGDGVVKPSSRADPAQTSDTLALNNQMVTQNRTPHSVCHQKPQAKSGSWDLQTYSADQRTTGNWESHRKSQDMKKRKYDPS
# The depositor's hits bear a star; i = inactive; . = no result given; ! = not confirmed by another sample. The list is not random: actives were taken first. Their share in the collection is about 1.9%.
SMILES,RAD54 branch,PglD DTNB,Ecoli rRNA inh,Cneo AK release,RAD52 inh
Cc1ccccc1OCC(O)Cn1c(Br)nc2c1c(=O)n(C)c(=O)n2C (stereo not given),-1,1,-6,-1,5
CCCN(Cc1ccccc1)C(=S)NC(=O)c1ccccc1[N+](=O)[O-],.,.,-51*,.,-24
C[C@@H]1CN([C@@H](C)CO)C(=O)c2cc(-c3ccc(F)cc3)cnc2O[C@@H]1CN(C)C(=O)c1ccccc1F,-2,-1,3,8,14
N#C/C(=C/c1ccccc1OCc1ccc(F)cc1)c1ccc(C(=O)O)cc1,-1,-4,-48,-2,-1
Cc1ccccc1S(=O)(=O)N1C[C@@H]2N[C@H](C1)C2c1ccc(-c2ccc(C#N)cc2)cc1 (stereo not given in full),.,.,0,.,72*!
CCCNC(=O)C[C@@H]1CC[C@@H]2[C@@H](COc3ccc(NC(=O)CCC)cc3C(=O)N2C)O1,5,2,2,105*,8
COc1ccc(/C=C2/CCc3ccccc3C2=O)cc1OC,-2,-7,.,-13,.
COc1ccccc1NC(=O)Nc1nc2ccc(S(N)(=O)=O)cc2s1,4,-2,-16*,-5,-45
CN(C)CCCn1c(=S)[nH]c2ccccc2c1=O,4,-5,7,1,13
O=C(CCC1CCCN(C(=O)c2cccs2)C1)N1CCN(c2ccccn2)CC1 (stereo not given),.,.,-2,.,-11
C[C@H](CO)N1C[C@H](C)[C@H](CN(C)C(=O)C2CCOCC2)Oc2ncc(C#Cc3cccc(F)c3)cc2C1=O,.,.,7,.,.
O=C(NC(=S)Nc1ccc(Br)cc1)C1CCCCC1,10,-2,4,-2,1
O=C(Nc1ccccc1C(=O)O)c1cc(S(=O)(=O)N2CCCCCC2)ccc1Cl,-8,0,-44*,-2,-9
CCOC(=O)c1c(N)sc(C(=O)Nc2ccccc2)c1C,.,.,-25,.,-7
C[C@@H]1CN([C@@H](C)CO)C(=O)Cc2cc(NC(=O)Nc3ccc(C(F)(F)F)cc3)ccc2O[C@H]1CN(C)S(C)(=O)=O,-13,-1,-1,2,11
COCc1cn(CC[C@H]2CC[C@H](NC(=O)Nc3ccc(OC)cc3)[C@H](CO)O2)nn1,-10,5,5,-2,37
Cc1ccc(S(=O)(=O)NCC(=O)OCc2nnc(-c3ccccc3)o2)cc1C,-5,4,.,-3,.
CC1Cc2ccccc2N1C(=O)c1ccc(N2CCCCC2)c([N+](=O)[O-])c1 (stereo not given),11,-7,-30*,-2,-17
O=S(=O)(CCSc1ccc(C(F)(F)F)cn1)c1ccccc1,.,.,8,.,-14
C[C@H](NC(=O)Cc1cccc2ccccc12)C(=O)NCc1ccccc1,.,.,-32*,.,-7
C[C@@H]1CCCCO[C@@H](CN(C)Cc2ccc(C(=O)O)cc2)[C@H](C)CN([C@H](C)CO)C(=O)c2cc(NS(=O)(=O)c3ccc(Cl)cc3)ccc2O1,0,4,0,1,-3
CCOC(=O)c1c(NC(=O)COC(=O)c2ccccn2)sc2c1CCC2,-3,6,-18*,0,-11
Cc1ccc(C)c(N2CCN(c3cnn(-c4nc5ccccc5s4)c(=O)c3Cl)CC2)c1,1,-7,.,2,.
COc1cccc(C#Cc2ccc3c(c2)[C@H]2[C@H](CCN2C(=O)Cc2ccccc2)[C@H](CO)N3)c1,.,.,-5,.,-20
CCCCCC(=O)Nc1cc(N(C)C)nc2ccccc12,-3,-8,.,-1,.
Cc1ccc(Cl)cc1N1CCN(Cc2cc(=O)n3ccsc3n2)CC1,.,.,-29*,.,-7
Cc1ccc(NS(=O)(=O)c2cc(C(=O)O)ccc2Cl)cc1,4,-4,.,8,.
Cc1cc(Br)ccc1SCC(=O)OCC(=O)NCc1ccco1,-3,3,-18*,-3,-5
